# Laboratory results taken from article PMC6331221 (Biomaterials, 2018).
# Key:
# [1] = system: A2780 ovarian cancer cell line; test: MTT cytotoxicity assay in A2780 cells; format: cell-based, human; conditions: 72 h
# How it was run: (§1)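 Cells grown in RPMI1640 with 10% FBS and 1% penicillin-streptomycin, seeded at 3000 cells/well 24 h before treatment, then exposed to free or micelle-incorporated drug serially diluted in full medium for 72 h. MTT added for 4 h at 37°C, formazan dissolved in DMSO, absorbance read at 562 nm. Survival relative to untreated wells; six wells, mean ± standard deviation; IC50 from fitted curves.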
# [2] = system: A2780/CisR (cisplatin resistant) ovarian cancer cell line; test: MTT cytotoxicity and combination index in A2780/CisR cells; format: cell-based, human; conditions: 72 h
# How it was run: as §1
# [3] = system: A2780/CisR ovarian cancer xenograft; test: Anti-tumor efficacy in A2780/CisR ovarian cancer xenograft model; format: in vivo, mice; conditions: q4d x 4, 20 mg/kg PTX and/or 20 mg/kg CP, cisplatin 3 mg/kg
# [4] = system: LCC-6-MDR orthotopic tumor; test: Anti-tumor efficacy in orthotopic LCC-6-MDR breast cancer model; format: in vivo, mice; conditions: q4d x 4; 60 mg/kg PTX and/or 4.5 mg/kg C6CP, cisplatin 3 mg/kg
smiles,measurement,setting,value
N.N.[Cl][Pt][Cl] [cisplatin],IC50,[1],1.141 µg/mL
same,IC50,[2],10.88 µg/mL
same,effect on tumor growth,[3],small but significant effect by delaying the tumor growth
same,median lifespan,[3]; untreated 10.5 days,14.5 days
same,antitumor effect,[4],considerable antitumor effect
